Screening data as filed in PubChem.
Rows were chosen to be rich in hits. Some 2.1% of all compounds tested hit in one or more screens of this group.
CCR6 antagonist: blocks CCL20-driven beta-arrestin recruitment at human CCR6. CHO-K1 CCR6 PathHunter beta-arrestin, luminescence, CCL20-stimulated. inhibition, % at 20 µM. AID 493098. P51684. 0.49% of 340,000 active;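 active means compounds whose inhibition of the agonist-driven luminescence signal at 20 µM reaches about 50%, limit read from the data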;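 further: cells stimulated with CCL20 at 14 nM final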
APJ agonist: agonists of human APJ apelin receptor. CHO-K1 APJ PathHunter beta-arrestin, luminescence; 0% DMSO wells, 100% apelin. 0.11% of 330,000 active. activation, % at 20 µM;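 active means activation more than six SD over the plate average, tested at 20 µM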
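Material: CHO-K1 APJ beta-arrestin complementation cell line; Input: cell density 1000 per well; Incubation: compound stimulation 90 min at 25 °C, detection 60 min; Signal: luminescence from split beta-galactosidase complementation, Galacton Star/Emerald II substrate; Controls: DMSO-only wells as negative, 10 nM Apelin-13 as positive control.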
APJ antagonist: blocks the human apelin receptor APJ; P35414; 0.32% of 330,000 active; AID 2521; inhibition, % at 20 µM; CHO-K1 APJ beta-arrestin complementation, luminescence;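 active means inhibition above about 40% at 20 µM, limit read from the data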;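 further: cells challenged with 10 nM apelin-13 agonist together with compound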
EBI2 block: blocks human EBI2 receptor beta-arrestin signaling | P32249 | EBI2 beta-arrestin recruitment, luminescence, 7a,25-OHC stimulated | inhibition, % at 5 µM | 0.81% of 360,000 active; in the data active means inhibition above about 38%;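 further: enzyme fragment complementation signal reports receptor beta-arrestin coupling in cells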
CXCR6 inh: inhibitors of human CXCR6 receptor | O00574 | CHO-K1 PathHunter CXCR6 beta-arrestin, luminescence | inhibition, % at 20 µM | 0.36% of 360,000 active | AID 602244; in the data active means inhibition above about 34%, passing the limit was not always enough;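 further: antagonist mode with CXCL16 agonist at 10 nM final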
HTR2A ag: activates the mouse 5-HT2A serotonin receptor; P35363; CHO-K1 mHTR2A beta-arrestin complementation, luminescence; percent of 30 µM serotonin response; activation, % at 7.6 µM; 0.66% of 360,000 active;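 active means activation above a run cutoff, the mean activation of all tested compounds plus 3 SD, cut at about 14% in these data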
MOR ag counter: OPRM1 agonism in mouse HTR2A counterscreen; shares compounds with HTR2A ag; U2OS OPRM1 beta-arrestin PathHunter, luminescence; DMSO 0%, DAMGO 9.3 µM 100%; activation, % at 9.3 µM; 5.3% of 2,300 active;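 active means mean activation above the mean of DMSO-only wells plus 3 SD, cut at about 0.5% in these data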
Target sequence (P35372 whole entry, looked up): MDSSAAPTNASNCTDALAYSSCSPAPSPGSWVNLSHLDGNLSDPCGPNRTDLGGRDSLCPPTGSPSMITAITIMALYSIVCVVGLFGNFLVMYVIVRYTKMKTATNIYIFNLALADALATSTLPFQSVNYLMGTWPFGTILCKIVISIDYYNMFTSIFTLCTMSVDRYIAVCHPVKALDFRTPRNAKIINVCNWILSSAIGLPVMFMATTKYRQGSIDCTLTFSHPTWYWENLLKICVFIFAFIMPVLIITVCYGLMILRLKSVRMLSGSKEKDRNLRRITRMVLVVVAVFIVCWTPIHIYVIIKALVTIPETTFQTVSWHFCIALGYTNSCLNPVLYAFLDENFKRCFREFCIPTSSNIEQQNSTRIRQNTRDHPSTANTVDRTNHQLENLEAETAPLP
m5-HT2A ag conf: confirmation of mouse HTR2A serotonin receptor agonists; shares compounds with HTR2A ag; CHO-K1 PathHunter beta-arrestin recruitment, luminescence; DMSO 0%, 30 µM serotonin 100%; activation, % at 7.6 µM; 19% of 2,300 active; AID 624381;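 active means mean activation across triplicates above the hit threshold derived in the original primary screen, cut at about 15% in these data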
Large screens that a line does not name were inactive (follow-up assays come after a bar, where shown).

CCOC(=O)N1CCN(C(=O)COC(=O)CSc2cc(C)c(Br)cc2C)CC1	none
CNC(=S)N/N=C(\C)c1ccc(-n2ccnc2)cc1	none
C/C(=N\NC(=S)Nc1ccc(F)cc1)C1CC1	none
COc1ccc(CN2CCN(C(=O)c3ccco3)CC2)cc1OC	HTR2A ag 32.2 | MOR ag counter inactive | m5-HT2A ag conf 82.4
C=CC[C@@H](CC(=O)N(CCO)Cc1ccccc1)C(=O)N[C@H](COC(=O)[C@@H](CC=C)CC(=O)OC(C)(C)C)C(C)(C)C	none
COc1cc(N=Nc2ccccc2C(=O)O)ccc1O	none
COc1ccc(NC(=O)c2sc(SC)nc2N)cc1	none
CCN1CCCc2cc(CN(CCN3CCOCC3)C(=S)Nc3cc(F)cc(F)c3)ccc21	none
CCN(CC)C(=O)CSc1nc2ncccc2[nH]1	none
O=C(NCc1ccccc1)C1C(c2ccccc2)=Nc2ccccc2N1C(=O)c1cnccn1 (stereo unspecified)	HTR2A ag 14.4 (no result: CCR6 antagonist, APJ agonist, APJ antagonist, CXCR6 inh) | MOR ag counter inactive | m5-HT2A ag conf inactive
Cn1c(-c2ccc3nc(N)sc3c2)nc2cc(N)ccc21	none
CC1CCc2c(sc(Nc3nc4c(F)cccc4s3)c2C(N)=O)C1 (stereo unspecified)	HTR2A ag 19 | MOR ag counter inactive | m5-HT2A ag conf inactive
Nc1cc(=O)n(Cc2ccco2)c(=S)[nH]1	none (no result: CCR6 antagonist, APJ agonist, APJ antagonist)
COC(=O)c1ccc(C2/C(=C(/O)c3ccc(Cl)cc3)C(=O)C(=O)N2C2CCS(=O)(=O)C2)cc1 (stereo unspecified)	none
Nc1ncnc2[nH]c(=S)[nH]c12	HTR2A ag 17 (no result: APJ agonist, APJ antagonist) | MOR ag counter inactive | m5-HT2A ag conf inactive
COc1ccccc1CNC(=O)CN(c1ccc(C)cc1)S(=O)(=O)c1c(C)noc1C	HTR2A ag 17.2 | MOR ag counter inactive | m5-HT2A ag conf inactive
Cc1cccc(CN2CCN(c3ncccn3)CC2)c1	HTR2A ag 37.1 | MOR ag counter inactive | m5-HT2A ag conf 92.9
CCCc1cc(NCCCN2CCOCC2)n2c(nc3ccccc32)c1C#N	HTR2A ag 32 | MOR ag counter inactive | m5-HT2A ag conf inactive
Cc1[nH]n(C(C)(C)C)c(=O)c1Sc1ccc(Cl)cc1	HTR2A ag 15 | MOR ag counter inactive | m5-HT2A ag conf 18
CCOC(=O)Cn1c(=O)n(Cc2ccc(C)cc2)c(=O)c2cccnc21	HTR2A ag 50 | MOR ag counter inactive | m5-HT2A ag conf inactive
Cc1cc2oc(=O)cc(Cn3ccnc3)c2cc1Cl	HTR2A ag 25.8 | MOR ag counter inactive | m5-HT2A ag conf inactive
O=C(CCC(=O)c1cccs1)Nc1ccccc1F	none
CN(C)c1ccc(O)c2c1CC1CC3[C@@H](N(C)C)C(=O)C(C(N)=O)C(=O)[C@]3(O)C(=O)C1C2=O (stereo partly specified)	HTR2A ag 67 | MOR ag counter inactive | m5-HT2A ag conf 153
O=C(Nc1ccc(C(=O)N2CCOCC2)cc1)c1ccc([N+](=O)[O-])cc1	none
O=C(O)C1CC=CCC1C(=O)NCCc1cccc(Cl)c1 (stereo unspecified)	HTR2A ag 24 | MOR ag counter inactive | m5-HT2A ag conf inactive
